Experimental data: ChEMBL document CHEMBL4732027, “Pyridazinone derivatives as potential anti-inflammatory agents: synthesis and biological evaluation as PDE4 inhibitors” (RSC Med Chem, 2021)
Calls of active or inactive are those of the source. No cut-off for these calls is given here.

Assays:
[1] = target: T1, 3',5'-cyclic-AMP phosphodiesterase 4B (Homo sapiens, UniProt Q07343); assay: Inhibition of recombinant human PDE-4B expressed in Escherichia coli at 20 uM using cAMP as substrate incubated for 60 mins by PDE4 assay kit method relative to control
T1 sequence (Q07343 whole entry): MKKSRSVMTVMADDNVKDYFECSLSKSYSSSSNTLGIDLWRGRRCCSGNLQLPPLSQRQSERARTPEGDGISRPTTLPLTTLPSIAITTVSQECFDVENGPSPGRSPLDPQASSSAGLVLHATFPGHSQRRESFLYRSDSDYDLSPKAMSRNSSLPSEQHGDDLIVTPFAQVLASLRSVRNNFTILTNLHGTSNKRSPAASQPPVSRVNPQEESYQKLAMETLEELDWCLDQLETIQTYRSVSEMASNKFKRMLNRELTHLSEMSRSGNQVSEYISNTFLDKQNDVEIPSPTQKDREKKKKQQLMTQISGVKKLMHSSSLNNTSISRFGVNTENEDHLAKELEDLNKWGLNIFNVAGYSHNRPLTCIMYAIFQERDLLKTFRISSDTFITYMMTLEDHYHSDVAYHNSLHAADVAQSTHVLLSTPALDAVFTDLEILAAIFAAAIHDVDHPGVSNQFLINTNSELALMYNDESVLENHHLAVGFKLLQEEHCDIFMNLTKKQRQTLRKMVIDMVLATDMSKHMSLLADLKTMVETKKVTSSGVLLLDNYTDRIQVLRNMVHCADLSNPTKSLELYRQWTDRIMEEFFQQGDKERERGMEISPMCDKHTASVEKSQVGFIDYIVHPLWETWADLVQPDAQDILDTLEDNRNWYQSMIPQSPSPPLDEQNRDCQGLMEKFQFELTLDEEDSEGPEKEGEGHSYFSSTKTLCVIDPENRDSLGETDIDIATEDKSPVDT
Outline: (§1)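 Human recombinant PDE4 expressed in E. coli, incubated with cAMP and 5'-nucleotidase in 10 mM Tris-HCl pH 7.4 at 30 °C for 60 min. Released phosphate detected colorimetrically after 30 min colour development. IC50 from five concentrations by nonlinear regression; mean of two or three independent runs, each in triplicate.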

Mus musculus [2] = assay: Antiinflammatory activity in BALB/cJRj mouse air pouch model assessed as decrease in LPS-stimulated monocyte recruitment in air pouch at 200 uM, sc measured after 6 hrs by flow cytometry analysis (reference value: 1.9); assay type: functional
Outline: (§2)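 Seven-week-old BALB/cJRj mice. Dorsal subcutaneous air pouch made under isoflurane with 3 mL filtered air on day 0, refilled day 3. On day 7, 2 mL LPS (10 ng/mL) in 0.5% DMSO with compound at 2, 20 or 200 µM injected into the pouch; controls got 0.5% DMSO in saline. After 6 h, exudate collected by lavage with 2 mL 5 mM PBS-EDTA. Cells counted and stained for Ly6G and F4/80, then analysed by flow cytometry. Eight to 17 animals per group.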

Macrophage [3] = assay: Antiinflammatory activity against LPS-induced human PBMC derived primary macrophages assessed as increase in cell size at 10 uM incubated for 24 hrs by scanning electron microscopic analysis; assay type: functional, cell-based
Outline: (§3)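 Human PBMCs isolated from EDTA blood (red cells lysed by hypotonic shock), grown on coverslips in RPMI 1640 + 10% heat-inactivated FBS with 25 ng/mL M-CSF for 24 h at 37 °C, 5% CO2. Non-adherent cells removed, then 24 h stimulation with LPS 10 ng/mL in 0.5% DMSO ± compound. Cells fixed in 2.5% glutaraldehyde, dehydrated in ethanol, dried with HMDS, gold-palladium coated, imaged by FE-SEM at 2 kV.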

Macrophage [4] = assay: Cytotoxicity against human PBMC derived primary macrophages assessed as reduction in cell viability at 10 uM incubated for 24 hrs by LDH assay; assay type: cell-based
Outline: (§4)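 Cell death in human PBMC-derived macrophages (M-CSF 25 ng/mL, 24 h) after 24 h LPS (10 ng/mL, 0.5% DMSO) plus compound at 5–50 µM. LDH activity measured in supernatant with a commercial kit, absorbance at 492 nm corrected at 700 nm. Eight donors.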

Macrophage [5] = assay: Antiinflammatory activity against human PBMC derived primary macrophages assessed as reduction in LPS-induced IL-8 level at 10 uM incubated for 24 hrs by ELISA relative to control; assay type: functional
Outline: (§5)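 Macrophages from human blood PBMCs, differentiated 24 h with 25 ng/mL M-CSF, non-adherent cells removed. Stimulated 24 h with 10 ng/mL E. coli LPS in 0.5% DMSO, with compound at 5–50 µM. Supernatant cytokines measured by sandwich ELISA against a recombinant standard curve. Detection limits: IL-1β 3.9, IL-6 and TNF-α 7.8, IL-8 15.7 pg/mL. Cells from 8 donors; Kruskal–Wallis then Wilcoxon–Mann–Whitney tests.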

Macrophage [6] = assay: Antiinflammatory activity against LPS-treated human PBMC derived primary macrophages assessed as increase in flattened cell morphology at 10 uM incubated for 24 hrs by scanning electron microscopic analysis; assay type: functional, cell-based; outline: as §3
Mus musculus [7] = assay: Antiinflammatory activity in BALB/cJRj mouse air pouch model assessed as decrease in LPS-stimulated monocyte recruitment in air pouch at 20 uM, sc measured after 6 hrs by flow cytometry analysis (reference value: 1.9); assay type: functional; outline: as §2
Macrophage [8] = assay: Antiinflammatory activity against LPS-treated human PBMC derived primary macrophages assessed as intricate cytoplasm at 10 uM incubated for 24 hrs by scanning electron microscopic analysis; assay type: functional, cell-based; outline: as §3
Mus musculus [9] = assay: Antiinflammatory activity in BALB/cJRj mouse air pouch model assessed as decrease in LPS-stimulated monocyte recruitment in air pouch at 2 uM, sc measured after 6 hrs by flow cytometry analysis; assay type: functional, organism-based; outline: as §2
Macrophage [10] = assay: Antiinflammatory activity against human PBMC derived primary macrophages assessed as reduction in LPS-induced vesicle number at 10 uM incubated for 24 hrs by scanning electron microscopic analysis; assay type: functional, cell-based; outline: as §3
Mus musculus [11] = assay: Antiinflammatory activity in BALB/cJRj mouse air pouch model assessed as decrease in LPS-stimulated macrophage recruitment in air pouch at 2 to 200 uM, sc measured after 6 hrs by flow cytometry analysis; assay type: functional, organism-based; conditions: dose 2-200 µM; outline: as §2
Mus musculus [12] = assay: Antiinflammatory activity in BALB/cJRj mouse air pouch model assessed as decrease in LPS-stimulated monocyte recruitment in air pouch at 2 to 20 uM, sc measured after 6 hrs by flow cytometry analysis; assay type: functional, organism-based; conditions: dose 2-20 µM; outline: as §2
Macrophage [13] = assay: Antiinflammatory activity against human PBMC derived primary macrophages assessed as reduction in LPS-induced IL-8 level at 50 uM incubated for 24 hrs by ELISA relative to control; assay type: functional; outline: as §5
Macrophage [14] = assay: Antiinflammatory activity against human PBMC derived primary macrophages assessed as reduction in LPS-induced IL-1beta level at 50 uM incubated for 24 hrs by ELISA relative to control; assay type: functional; outline: as §5
Macrophage [15] = assay: Antiinflammatory activity against human PBMC derived primary macrophages assessed as reduction in LPS-induced TNF-alpha level at 50 uM incubated for 24 hrs by ELISA relative to control; assay type: functional; outline: as §5
Mus musculus [16] = assay: Antiinflammatory activity in BALB/cJRj mouse air pouch model assessed as decrease in LPS-stimulated macrophage recruitment in air pouch at 2 to 20 uM, sc measured after 6 hrs by flow cytometry analysis; assay type: functional, organism-based; conditions: dose 2-20 µM; outline: as §2
Macrophage [17] = assay: Antiinflammatory activity against human PBMC derived primary macrophages assessed as reduction in LPS-induced cell morphology changes at 50 uM incubated for 24 hrs by scanning electron microscopic analysis; assay type: functional, cell-based; outline: as §3
Macrophage [18] = assay: Antiinflammatory activity against human PBMC derived primary macrophages assessed as reduction in LPS-induced IL-8 level at 20 uM incubated for 24 hrs by ELISA relative to control; assay type: functional; outline: as §5
Macrophage [19] = assay: Antiinflammatory activity against human PBMC derived primary macrophages assessed as reduction in LPS-induced IL-6 level at 10 uM incubated for 24 hrs by ELISA relative to control; assay type: functional; outline: as §5
Macrophage [20] = assay: Cytotoxicity against human PBMC derived primary macrophages assessed as reduction in cell viability at 5 to 50 uM incubated for 24 hrs by LDH assay; assay type: cell-based; conditions: dose 5-50 µM; outline: as §4
Macrophage [21] = assay: Antiinflammatory activity against human PBMC derived primary macrophages assessed as reduction in LPS-induced TNF-alpha level at 5 uM incubated for 24 hrs by ELISA relative to control; assay type: functional; outline: as §5
Mus musculus [22] = assay: Antiinflammatory activity in BALB/cJRj mouse air pouch model assessed as decrease in LPS-stimulated monocyte recruitment in air pouch at 200 uM, sc measured after 6 hrs by flow cytometry analysis relative to control; assay type: functional; outline: as §2
Macrophage [23] = assay: Antiinflammatory activity against human PBMC derived primary macrophages assessed as reduction in LPS-induced IL-6 level at 20 uM incubated for 24 hrs by ELISA relative to control; assay type: functional; outline: as §5
[24] = target: T1, 3',5'-cyclic-AMP phosphodiesterase 4B; assay: Inhibition of recombinant human PDE-4B expressed in Escherichia coli using cAMP as substrate incubated for 60 mins by PDE4 assay kit method; outline: as §1
Macrophage [25] = assay: Antiinflammatory activity against human PBMC derived primary macrophages assessed as reduction in LPS-induced IL-6 level at 5 uM incubated for 24 hrs by ELISA relative to control; assay type: functional; outline: as §5
[26] = Lipophilicity, logP of compound; assay type: physicochemical; conditions: octanol/water
Outline: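 LogP calculated with software, not measured.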

Macrophage [27] = assay: Antiinflammatory activity against human PBMC derived primary macrophages assessed as reduction in LPS-induced IL-6 level at 50 uM incubated for 24 hrs by ELISA relative to control; assay type: functional; outline: as §5
Macrophage [28] = assay: Antiinflammatory activity against human PBMC derived primary macrophages assessed as reduction in LPS-induced IL-1beta level at 20 uM incubated for 24 hrs by ELISA relative to control; assay type: functional; outline: as §5

| inhibition [1] [%] | SMILES | also measured |
| --- | --- | --- |
| 37.5 | COc1ccc2[nH]cc(C3CC(C)=NNC3=O)c2c1 (stereo not given) | – |
| 19.5 | CC1=NNC(=O)C(c2c[nH]c3ccc([N+](=O)[O-])cc23)C1 (stereo not given) | – |
| 2.2 | CC1=NNC(=O)C(c2c[nH]c3ccc(I)cc23)C1 (stereo not given) | – |
| 4.5 | CC1=NN(Cc2ccccc2)C(=O)C(c2c[nH]c3ccc(I)cc23)C1 (stereo not given) | – |
| 9.8 | CC1=NNC(=O)C(c2c[nH]c3ccc(Br)cc23)C1 (stereo not given) | – |
| 28.9 | COc1ccc2[nH]cc(C3CC(C)=NN(Cc4ccccc4)C3=O)c2c1 (stereo not given) | – |
| 12.8 | CC1=NNC(=O)C(c2c[nH]c3ccc(F)cc23)C1 (stereo not given) | – |
| 9.4 | CC1=NN(Cc2ccccc2)C(=O)C(c2c[nH]c3ccc(F)cc23)C1 (stereo not given) | – |
| 13.4 | COc1ccc2[nH]cc(C3CC(C)=NN(C)C3=O)c2c1 (stereo not given) | – |
| 8.7 | CC1=NN(Cc2ccccc2)C(=O)C(c2c[nH]c3ccc(Br)cc23)C1 (stereo not given) | – |
| 32.3 | CC1=NNC(=O)C(c2c[nH]c3ccccc23)C1 (stereo not given) | – |
| 8.7 | CC1=NN(C)C(=O)C(c2c[nH]c3ccccc23)C1 (stereo not given) | – |
| 21.8 | COc1ccc2[nH]cc(-c3cc(C)nn(C)c3=O)c2c1 | – |
| 63.9 | COc1ccc2[nH]cc(-c3cc(C)n[nH]c3=O)c2c1 | inhibition (Mus musculus [12]): Active; inhibition at 50 µM (Macrophage [13]): 25%; inhibition at 50 µM (Macrophage [14]): 54%; inhibition at 50 µM (Macrophage [15]): 47%; inhibition (Mus musculus [16]): Active; Activity (Macrophage [17]): Active; inhibition at 20 µM (Macrophage [18]): 16%; inhibition at 10 µM (Macrophage [19]): 23%; Activity (Macrophage [20]): Non-Toxic; inhibition at 5 µM (Macrophage [21]): 43%; inhibition in vivo at 200 µM (Mus musculus [22]): 69%; inhibition at 20 µM (Macrophage [23]): 28%; IC50 [24]: 251 nM; inhibition at 5 µM (Macrophage [25]): 16%; logP [26]: 0.43; inhibition at 50 µM (Macrophage [27]): 21%; inhibition at 20 µM (Macrophage [28]): 58% |

Second part, the compound before the results:

| SMILES | inhibition [1] [%] | also measured |
| --- | --- | --- |
| Cc1cc(-c2c[nH]c3ccc(F)cc23)c(=O)n(Cc2ccccc2)n1 | 17.6 | – |
| Cc1cc(-c2c[nH]c3ccccc23)c(=O)[nH]n1 | 45.6 | – |
| Cc1cc(-c2c[nH]c3ccc([N+](=O)[O-])cc23)c(=O)[nH]n1 | 26.8 | – |
| Cc1cc(-c2c[nH]c3ccc(Br)cc23)c(=O)n(Cc2ccccc2)n1 | 14.2 | – |
| COc1ccc2[nH]cc(-c3cc(C)nn(Cc4ccccc4)c3=O)c2c1 | 49.1 | – |
| Cc1cc(-c2c[nH]c3ccc(Br)cc23)c(=O)[nH]n1 | 16.8 | – |
| Cc1cc(-c2c[nH]c3ccc(F)cc23)c(=O)[nH]n1 | 23.6 | – |
| Cc1cc(-c2c[nH]c3ccccc23)c(=O)n(Cc2ccccc2)n1 | 30.1 | – |
| Cc1cc(-c2c[nH]c3ccc(I)cc23)c(=O)n(Cc2ccccc2)n1 | 8.9 | – |
| CC(C)Cn1c(=O)n(C)c(=O)c2nc[nH]c21 | 38 | – |
| Cc1cc(-c2c[nH]c3ccccc23)c(=O)n(C)n1 | 15.3 | – |
| O=C(Nc1c(Cl)cncc1Cl)c1ccc(OC(F)F)c(OCC2CC2)c1 [ROFLUMILAST] | 74.6 | fold change (FC) (Mus musculus [2]): 2; Activity (Macrophage [3]): Active; Activity (Macrophage [4]): Non-Toxic; inhibition at 10 µM (Macrophage [5]): 10%; Activity (Macrophage [6]): Active; fold change (FC) (Mus musculus [7]): 3.5; Activity (Macrophage [8]): Active; inhibition (Mus musculus [9]): inactive; Activity (Macrophage [10]): Active; inhibition (Mus musculus [11]): inactive |
| Cc1cc(-c2c[nH]c3ccc(I)cc23)c(=O)[nH]n1 | 5.9 | – |
| CC1=NN(Cc2ccccc2)C(=O)C(c2c[nH]c3ccccc23)C1 (stereo not given) | 17.7 | – |
